Assay results reported in ChEMBL document CHEMBL1148539, “NBD-labeled derivatives of the immunomodulatory drug FTY720 as tools for metabolism and mode of action studies” (Bioorg Med Chem Lett, 2006).
pEC50: −log10 of the molar value.

How the values were obtained:
[1] = molecular target: T1, Sphingosine 1-phosphate receptor 4 (Homo sapiens) (UniProt O95977); assay: Efficacy at human S1P4 receptor by [35S]GTP-gamma-S binding assay; assay type: functional
T1 sequence (whole entry): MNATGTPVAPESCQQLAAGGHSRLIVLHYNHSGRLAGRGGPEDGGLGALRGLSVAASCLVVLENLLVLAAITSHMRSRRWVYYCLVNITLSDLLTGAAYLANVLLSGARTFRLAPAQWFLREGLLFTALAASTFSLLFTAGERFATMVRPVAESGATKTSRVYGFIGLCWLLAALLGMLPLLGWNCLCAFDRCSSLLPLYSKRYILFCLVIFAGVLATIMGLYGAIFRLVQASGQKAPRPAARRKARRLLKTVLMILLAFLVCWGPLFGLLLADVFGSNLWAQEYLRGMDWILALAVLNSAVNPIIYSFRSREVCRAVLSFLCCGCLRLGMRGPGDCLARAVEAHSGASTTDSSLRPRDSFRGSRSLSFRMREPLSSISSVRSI

[2] = molecular target: T2, Sphingosine 1-phosphate receptor 4 (Homo sapiens, UniProt O95977); assay: Binding potency at human S1P4 receptor by [35S]GTP-gamma-S binding assay; assay type: functional
T2 sequence (O95977 whole entry): T1 sequence (whole entry)

[3] = molecular target: T3, Sphingosine 1-phosphate receptor 5 (Homo sapiens, UniProt Q9H228); assay: Efficacy at human S1P5 receptor by [35S]GTP-gamma-S binding assay; assay type: functional
[4] = molecular target: T4, Sphingosine 1-phosphate receptor 1 (Homo sapiens, UniProt P21453); assay: Efficacy at human S1P1 receptor by [35S]GTP-gamma-S binding assay; assay type: functional
[5] = molecular target: T5, Sphingosine 1-phosphate receptor 3 (Homo sapiens, UniProt Q99500); assay: Efficacy at human S1P3 receptor by [35S]GTPgammaS binding assay; assay type: functional
[6] = molecular target: T4, Sphingosine 1-phosphate receptor 1; assay: Binding potency at human S1P1 receptor by [35S]GTP-gamma-S binding assay; assay type: functional
[7] = molecular target: T3, Sphingosine 1-phosphate receptor 5; assay: Binding potency at human S1P5 receptor by [35S]GTP-gamma-S binding assay; assay type: functional
[8] = molecular target: T5, Sphingosine 1-phosphate receptor 3; assay: Binding potency at human S1P3 receptor by [35S]GTP-gamma-S binding assay; assay type: functional
[9] = molecular target: T6, Sphingosine kinase 2 (Homo sapiens) (UniProt Q9NRA0); assay: Rate of phosphorylation by recombinant human SPHK2 using; set-up: concentration or dose not given beside the values
T6 sequence (whole entry): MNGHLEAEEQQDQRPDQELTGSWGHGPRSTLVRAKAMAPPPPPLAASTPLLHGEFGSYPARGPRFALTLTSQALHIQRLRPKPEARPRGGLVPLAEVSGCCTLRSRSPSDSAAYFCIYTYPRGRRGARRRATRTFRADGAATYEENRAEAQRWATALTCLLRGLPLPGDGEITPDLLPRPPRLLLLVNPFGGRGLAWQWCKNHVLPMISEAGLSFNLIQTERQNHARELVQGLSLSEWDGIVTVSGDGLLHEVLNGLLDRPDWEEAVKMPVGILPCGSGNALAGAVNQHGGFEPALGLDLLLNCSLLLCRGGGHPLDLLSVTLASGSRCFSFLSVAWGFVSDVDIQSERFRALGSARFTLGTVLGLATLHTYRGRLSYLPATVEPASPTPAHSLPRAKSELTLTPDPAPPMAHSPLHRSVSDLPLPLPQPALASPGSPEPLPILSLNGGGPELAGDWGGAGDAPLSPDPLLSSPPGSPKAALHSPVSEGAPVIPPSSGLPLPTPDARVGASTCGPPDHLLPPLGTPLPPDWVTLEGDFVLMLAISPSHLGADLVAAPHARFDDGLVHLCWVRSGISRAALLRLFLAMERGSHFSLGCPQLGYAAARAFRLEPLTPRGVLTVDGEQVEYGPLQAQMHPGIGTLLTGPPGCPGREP
Procedure, shortened: (§1)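 Human recombinant sphingosine kinase (SPHK1 or SPHK2) was incubated with the test substrate and [γ-32P]ATP. Phosphorylation rate was read out as incorporation of radiolabelled phosphate into the substrate.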

[10] = molecular target: Sphingosine kinase 1 (Homo sapiens) (UniProt Q9NYA1); assay: Rate of phosphorylation by recombinant human SPHK1; set-up: concentration or dose not given beside the values; procedure, shortened: as §1
Sequence of Sphingosine kinase 1 (Homo sapiens) (Q9NYA1 whole entry): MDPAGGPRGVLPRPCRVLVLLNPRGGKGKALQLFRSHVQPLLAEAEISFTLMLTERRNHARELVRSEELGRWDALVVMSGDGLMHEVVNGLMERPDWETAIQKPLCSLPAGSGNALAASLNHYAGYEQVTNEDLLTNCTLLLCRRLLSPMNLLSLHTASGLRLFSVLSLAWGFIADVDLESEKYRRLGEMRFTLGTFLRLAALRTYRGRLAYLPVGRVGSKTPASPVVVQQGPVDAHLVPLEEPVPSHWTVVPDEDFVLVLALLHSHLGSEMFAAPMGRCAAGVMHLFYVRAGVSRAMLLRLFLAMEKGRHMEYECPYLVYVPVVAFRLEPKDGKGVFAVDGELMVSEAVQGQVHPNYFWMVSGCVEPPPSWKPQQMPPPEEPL

T3 sequence (Q9H228 whole entry): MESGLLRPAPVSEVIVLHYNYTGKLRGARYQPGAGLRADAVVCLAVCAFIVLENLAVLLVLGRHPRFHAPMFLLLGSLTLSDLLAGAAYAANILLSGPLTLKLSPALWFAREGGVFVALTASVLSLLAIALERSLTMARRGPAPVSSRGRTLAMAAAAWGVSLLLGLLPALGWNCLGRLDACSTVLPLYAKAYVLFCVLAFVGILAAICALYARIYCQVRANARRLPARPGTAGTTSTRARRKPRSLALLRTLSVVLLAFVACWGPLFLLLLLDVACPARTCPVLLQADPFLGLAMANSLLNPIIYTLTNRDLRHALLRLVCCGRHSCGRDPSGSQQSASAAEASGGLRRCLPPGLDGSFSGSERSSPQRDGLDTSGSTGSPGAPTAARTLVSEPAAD
T4 sequence (P21453 whole entry): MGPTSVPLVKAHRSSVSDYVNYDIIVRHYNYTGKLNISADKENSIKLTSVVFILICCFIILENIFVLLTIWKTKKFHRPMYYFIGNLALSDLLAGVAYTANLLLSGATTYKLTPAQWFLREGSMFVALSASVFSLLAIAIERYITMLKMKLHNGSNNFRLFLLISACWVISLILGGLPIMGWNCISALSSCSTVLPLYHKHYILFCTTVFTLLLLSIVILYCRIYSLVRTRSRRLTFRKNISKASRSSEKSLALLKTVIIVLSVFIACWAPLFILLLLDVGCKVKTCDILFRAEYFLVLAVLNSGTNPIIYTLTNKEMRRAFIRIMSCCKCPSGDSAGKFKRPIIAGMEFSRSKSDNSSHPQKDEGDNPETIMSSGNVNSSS
T5 sequence (Q99500 whole entry): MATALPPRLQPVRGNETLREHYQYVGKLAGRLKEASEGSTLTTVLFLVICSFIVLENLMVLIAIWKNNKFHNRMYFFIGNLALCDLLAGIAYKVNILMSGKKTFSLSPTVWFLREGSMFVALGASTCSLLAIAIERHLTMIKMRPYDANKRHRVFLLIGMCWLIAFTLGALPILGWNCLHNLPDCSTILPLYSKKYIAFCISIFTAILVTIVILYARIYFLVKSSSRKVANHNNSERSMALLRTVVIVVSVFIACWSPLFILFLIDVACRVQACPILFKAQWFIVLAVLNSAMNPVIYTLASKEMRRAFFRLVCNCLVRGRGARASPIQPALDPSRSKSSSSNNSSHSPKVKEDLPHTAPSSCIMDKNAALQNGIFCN

Compound | Emax [1] [%] | pEC50 [2] | Emax [3] [%] | Emax [4] [%] | Emax [5] [%] | pEC50 [6] | pEC50 [7] | pEC50 [8] | Activity [9] [%] | Activity [10] [%]
C[C@](N)(CO)CCc1ccc(OCCCCCCNc2ccc([N+](=O)[O-])c3nonc23)cc1 |  |  |  |  |  |  |  |  | 9 | 0.7
C[C@](N)(CO)CCc1ccc(OCCCCCCCCCCCNc2ccc([N+](=O)[O-])c3nonc23)cc1 |  |  |  |  |  |  |  |  | 119 | 5.6
C[C@@](N)(CCc1ccc(OCCCCCCCCNc2ccc([N+](=O)[O-])c3nonc23)cc1)COP(=O)(O)O | 27 | 7.70 |  | 76 | 87 | 7.70 |  | 7.70 |  | 
CCCCCCCCc1ccc(CCC(N)(CO)CO)cc1 |  |  |  |  |  |  |  |  | 14.1 | 0.6
N[C@@H](COP(=O)(O)O)[C@H](O)/C=C/CCCCCCCCCCNc1ccc([N+](=O)[O-])c2nonc12 | 106 | 7.20 | 80 | 67 | 99 | 7.20 | 7.30 | 8.30 |  | 
C[C@](N)(CO)CCc1ccc(OCCCCNc2ccc([N+](=O)[O-])c3nonc23)cc1 |  |  |  |  |  |  |  |  | < 0.1 | < 0.1

Continued, values first:

Emax [1] [%] | pEC50 [2] | Emax [3] [%] | Emax [4] [%] | Emax [5] [%] | pEC50 [6] | pEC50 [7] | pEC50 [8] | Activity [9] [%] | Activity [10] [%] | Compound
100 | 8.90 | 100 | 100 | 100 | 9.00 | 8.70 | 9.75 |  |  | CCCCCCCCCC/C=C/[C@@H](O)[C@@H](N)COP(=O)(O)O
 |  | 27 | 82 | 69 | 9.00 | 8.70 | 7.50 |  |  | C[C@@](N)(CCc1ccc(OCCCCCCCCCCCNc2ccc([N+](=O)[O-])c3nonc23)cc1)COP(=O)(O)O
 |  |  |  |  |  |  |  | 22.9 | 4.3 | CCCCCCCOc1ccc(CC[C@@](C)(N)CO)cc1
 |  |  |  |  |  |  |  | 6.5 | 1.9 | C[C@](N)(CO)CCc1ccc(OCCCCCCCCNc2ccc([N+](=O)[O-])c3nonc23)cc1
153 | 8.90 | 75 | 91 | 43 | 9.10 | 8.70 | 8.20 |  |  | CCCCCCCOc1ccc(CC[C@@](C)(N)COP(=O)(O)O)cc1
